Measurements published in ChEMBL document CHEMBL1146203, “Acridone-based inhibitors of inosine 5'-monophosphate dehydrogenase: discovery and SAR leading to the identification of N-(2-(6-(4-ethylpiperazin-1-yl)pyridin-3-yl)propan-2-yl)-2- fluoro-9-oxo-9,10-dihydroacridine-3-carboxamide (BMS-566419)” (J Med Chem, 2007).
Active and inactive are the calls of the source. The rule behind the calls is not given here.

Key:
[1] = biological target: Inosine-5'-monophosphate dehydrogenase 2 (Homo sapiens, UniProt P12268); assay: Inhibition of human IMPDH2
PBMC = assay: Inhibition of T cell proliferation in PBMC cells; type: functional, cell-based; settings: Homo sapiens
Summary of the method: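 Human PBMCs isolated from heparinized whole blood by density gradient and plated at 5 × 10^4 cells/well in RPMI 1640 with 10% FBS. Stimulated with anti-CD3 OKT3 (200 ng/mL) plus soluble anti-CD28 (1 µg/mL). Compounds tested in triplicate from 3.3 µM in 3-fold dilutions with 0.5% DMSO for 72 h.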

CCRF-CEM = assay: Inhibition of CEM cell proliferation; type: functional, cell-based; settings: Homo sapiens
Summary of the method: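 Human CEM T-lymphoblasts grown in RPMI 1640 with 10% heat-inactivated FBS and penicillin/streptomycin. Seeded at 3000 cells/well with 0.5% DMSO; compounds tested in triplicate from 10 µM top concentration in 3-fold dilutions.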

[2] = Clearance in cynomolgus monkey at 2 mg/kg, iv; type: ADME, organism-based, Macaca fascicularis; parameters: dose 2 mg/kg, route intravenous; settings: in vivo
Summary of the method: (§1)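 Rat and cynomolgus monkey PK: oral dose 10 mg/kg and iv dose 2 mg/kg; oral vehicle 60% PEG400/40% HCl at pH 3. Cmax, Tmax and AUC taken from the oral arm; T1/2, MRT, Cl and Vss from the iv arm; Fpo calculated. Values are the mean ± SD of three animals.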

[3] = Mean residence time in rat at 2 mg/kg, iv; type: ADME, organism-based; parameters: dose 2 mg/kg, route intravenous; settings: in vivo; summary of the method: as §1
[4] = Half life in cynomolgus monkey at 2 mg/kg, iv; type: ADME, organism-based, Macaca fascicularis; parameters: dose 2 mg/kg, route intravenous; settings: in vivo; summary of the method: as §1
Serum = assay: Protein binding in serum; type: ADME, cell-free; settings: human
Rattus norvegicus [5] = assay: Tmax in rat at 10 mg/kg, po; type: ADME, organism-based; parameters: dose 10 mg/kg, route oral; settings: in vivo; summary of the method: as §1
Cytochrome P450 2D6 = Cytochrome P450 2D6 (Homo sapiens, UniProt P10635); assay: Inhibition of CYP2D6; type: ADME
Sequence of Cytochrome P450 2D6 (P10635 whole entry): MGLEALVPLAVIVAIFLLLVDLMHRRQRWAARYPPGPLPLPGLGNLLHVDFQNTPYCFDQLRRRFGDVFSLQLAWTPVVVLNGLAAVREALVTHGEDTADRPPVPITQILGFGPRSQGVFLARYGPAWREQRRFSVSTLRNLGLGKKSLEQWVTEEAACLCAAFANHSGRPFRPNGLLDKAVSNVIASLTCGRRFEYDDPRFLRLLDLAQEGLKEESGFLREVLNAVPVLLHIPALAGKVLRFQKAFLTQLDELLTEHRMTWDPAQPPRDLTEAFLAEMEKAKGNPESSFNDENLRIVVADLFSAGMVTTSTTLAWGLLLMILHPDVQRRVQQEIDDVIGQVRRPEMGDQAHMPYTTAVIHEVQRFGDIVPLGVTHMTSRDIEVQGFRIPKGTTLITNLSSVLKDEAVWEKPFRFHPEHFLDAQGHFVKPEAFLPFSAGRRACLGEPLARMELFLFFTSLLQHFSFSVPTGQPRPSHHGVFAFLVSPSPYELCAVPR
Summary of the method: (§2)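 Inhibition measured against isolated CYP enzymes.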

Cytochrome P450 2C9 = Cytochrome P450 2C9 (Homo sapiens, UniProt P11712); assay: Inhibition of CYP2C9; type: ADME; summary of the method: as §2
Sequence of Cytochrome P450 2C9 (P11712 whole entry): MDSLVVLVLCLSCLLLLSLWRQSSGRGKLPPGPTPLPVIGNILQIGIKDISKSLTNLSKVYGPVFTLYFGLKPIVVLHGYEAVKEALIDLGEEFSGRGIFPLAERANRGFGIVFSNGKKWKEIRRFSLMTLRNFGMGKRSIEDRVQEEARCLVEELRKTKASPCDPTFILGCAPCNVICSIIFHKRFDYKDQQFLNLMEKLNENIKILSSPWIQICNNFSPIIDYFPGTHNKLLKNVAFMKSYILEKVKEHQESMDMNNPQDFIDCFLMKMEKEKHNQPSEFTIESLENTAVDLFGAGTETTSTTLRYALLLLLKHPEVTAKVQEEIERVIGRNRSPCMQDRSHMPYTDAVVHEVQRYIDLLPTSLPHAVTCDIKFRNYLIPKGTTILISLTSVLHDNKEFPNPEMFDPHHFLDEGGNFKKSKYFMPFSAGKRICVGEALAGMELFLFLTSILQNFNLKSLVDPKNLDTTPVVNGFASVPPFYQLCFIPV

[6] = Lipophilicity, log P of the compound; type: physicochemical; settings: octanol/water
[7] = Cmax in rat at 10 mg/kg, po; type: ADME, organism-based; parameters: dose 10 mg/kg, route oral; settings: in vivo; summary of the method: as §1
[8] = Bioavailability in cynomolgus monkey at 10 mg/kg, po; settings: in vivo
[9] = Volume of distribution at steady state in rat at 2 mg/kg, iv; type: ADME, organism-based; parameters: dose 2 mg/kg, route intravenous; settings: in vivo, read-out: Vdss; summary of the method: as §1
[10] = Clearance in rats at 2 mg/kg, iv; type: ADME, organism-based; parameters: dose 2 mg/kg, route intravenous; settings: rat, in vivo; summary of the method: as §1
[11] = AUC in rat at 10 mg/kg, po; type: ADME, organism-based; parameters: dose 10 mg/kg, route oral; settings: plasma; summary of the method: as §1
Rattus norvegicus [12] = assay: Efficacy against Freund's complete adjuvant-induced arthritis in Lewis rat assessed as inhibition of paw swelling at 10 mg/kg, po after 21 days; type: functional, organism-based; parameters: dose 10 mg/kg
Summary of the method: (§3)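 Male Lewis rats; arthritis induced by subcutaneous Freund's complete adjuvant at the tail base. Oral dosing once daily for 21 days from day 0, in 60% PEG400/40% 0.01 N HCl vehicle; 8 rats per group. Hind paw volume was measured by plethysmometry at baseline and over three weeks, and the increase above baseline was calculated. Groups were compared with vehicle by Student's t test.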

[13] = Cmax in cynomolgus monkey at 10 mg/kg, po; type: ADME, organism-based, Macaca fascicularis; parameters: dose 10 mg/kg, route oral; settings: in vivo; summary of the method: as §1
[14] = Half life in rat at 2 mg/kg, iv; type: ADME, organism-based; parameters: dose 2 mg/kg, route intravenous; settings: in vivo; summary of the method: as §1
[15] = Permeability across Caco-2 cells; type: ADME, cell-based; settings: human, read-out: permeability
Cytochrome P450 1A2 = biological target: T1, Cytochrome P450 1A2 (Homo sapiens, UniProt P05177); assay: Inhibition of CYP1A2; type: ADME; summary of the method: as §2
T1 sequence (P05177 whole entry): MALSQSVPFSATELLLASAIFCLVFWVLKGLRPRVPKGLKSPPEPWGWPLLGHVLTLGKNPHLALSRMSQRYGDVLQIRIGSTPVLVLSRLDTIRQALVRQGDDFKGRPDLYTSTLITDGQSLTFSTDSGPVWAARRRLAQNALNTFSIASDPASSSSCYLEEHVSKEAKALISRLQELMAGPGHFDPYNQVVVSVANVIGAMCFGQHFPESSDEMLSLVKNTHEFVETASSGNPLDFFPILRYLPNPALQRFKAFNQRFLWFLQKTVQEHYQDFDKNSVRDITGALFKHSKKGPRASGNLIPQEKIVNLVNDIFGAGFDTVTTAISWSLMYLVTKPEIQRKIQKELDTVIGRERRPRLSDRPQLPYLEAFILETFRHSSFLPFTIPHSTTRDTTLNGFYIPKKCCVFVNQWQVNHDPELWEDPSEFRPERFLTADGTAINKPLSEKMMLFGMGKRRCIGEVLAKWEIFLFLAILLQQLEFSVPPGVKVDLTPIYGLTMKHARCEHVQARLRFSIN

Cytochrome P450 2C19 = Cytochrome P450 2C19 (Homo sapiens, UniProt P33261); assay: Inhibition of CYP2C19; type: ADME; summary of the method: as §2
Sequence of Cytochrome P450 2C19 (P33261 whole entry): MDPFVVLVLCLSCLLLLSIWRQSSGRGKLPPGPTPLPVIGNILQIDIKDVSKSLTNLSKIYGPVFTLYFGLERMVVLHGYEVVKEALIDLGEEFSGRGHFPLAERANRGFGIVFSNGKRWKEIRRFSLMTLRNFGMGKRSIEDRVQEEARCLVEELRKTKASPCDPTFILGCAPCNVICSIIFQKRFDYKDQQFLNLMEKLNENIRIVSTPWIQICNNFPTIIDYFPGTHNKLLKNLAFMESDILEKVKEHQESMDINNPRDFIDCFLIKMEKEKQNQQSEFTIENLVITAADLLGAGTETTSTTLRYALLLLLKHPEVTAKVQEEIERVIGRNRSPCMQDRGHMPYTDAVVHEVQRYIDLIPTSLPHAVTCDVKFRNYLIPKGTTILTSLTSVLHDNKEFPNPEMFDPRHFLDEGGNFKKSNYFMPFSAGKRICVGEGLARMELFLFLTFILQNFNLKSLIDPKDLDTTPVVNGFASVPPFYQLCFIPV

[16] = Bioavailability in rat at 10 mg/kg, po; type: ADME, organism-based; settings: in vivo; summary of the method: as §1
Rattus norvegicus [17] = assay: Efficacy against Freund's complete adjuvant-induced arthritis in Lewis rat assessed as inhibition of paw swelling at 50 mg/kg, po after 21 days; type: functional, organism-based; parameters: dose 50 mg/kg; summary of the method: as §3
[18] = AUC in cynomolgus monkey at 10 mg/kg, po; type: ADME, organism-based, Macaca fascicularis; parameters: dose 10 mg/kg, route oral; settings: plasma; summary of the method: as §1
Rattus norvegicus [19] = assay: Efficacy against Freund's complete adjuvant-induced arthritis in Lewis rat assessed as inhibition of paw swelling at 25 mg/kg, po after 21 days; type: functional, organism-based; parameters: dose 25 mg/kg; summary of the method: as §3
Cytochrome P450 3A4 = Cytochrome P450 3A4 (Homo sapiens, UniProt P08684); assay: Inhibition of CYP3A4; type: ADME; summary of the method: as §2
Sequence of Cytochrome P450 3A4 (P08684 whole entry): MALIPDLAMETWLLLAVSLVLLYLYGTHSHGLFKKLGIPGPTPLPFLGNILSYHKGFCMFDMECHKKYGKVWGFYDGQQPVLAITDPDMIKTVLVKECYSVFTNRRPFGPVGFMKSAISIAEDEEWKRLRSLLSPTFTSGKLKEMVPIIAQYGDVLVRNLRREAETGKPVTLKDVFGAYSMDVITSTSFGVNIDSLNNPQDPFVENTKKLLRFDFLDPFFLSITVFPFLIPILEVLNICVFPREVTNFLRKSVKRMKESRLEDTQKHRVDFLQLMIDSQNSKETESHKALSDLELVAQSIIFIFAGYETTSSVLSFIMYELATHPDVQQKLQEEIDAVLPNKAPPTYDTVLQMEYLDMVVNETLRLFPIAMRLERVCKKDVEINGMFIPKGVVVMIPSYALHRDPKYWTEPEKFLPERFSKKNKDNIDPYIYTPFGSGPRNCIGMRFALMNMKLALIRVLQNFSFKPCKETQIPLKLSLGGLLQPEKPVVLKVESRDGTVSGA

[20] = Volume of distribution at steady state in cynomolgus monkey at 2 mg/kg, iv; type: ADME, organism-based, Macaca fascicularis; parameters: dose 2 mg/kg, route intravenous; settings: in vivo, read-out: Vdss; summary of the method: as §1
[21] = Mean residence time in cynomolgus monkey at 2 mg/kg, iv; type: ADME, organism-based, Macaca fascicularis; parameters: dose 2 mg/kg, route intravenous; settings: in vivo; summary of the method: as §1
Rattus norvegicus [22] = assay: Efficacy against Freund's complete adjuvant-induced arthritis in Lewis rat assessed as inhibition of paw swelling at 15 mg/kg, po after 21 days; type: functional, organism-based; parameters: dose 15 mg/kg
Summary of the method: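 Adjuvant arthritis induced by subcutaneous Freund's complete adjuvant at the tail base in male Lewis rats. Oral dosing once daily for 21 days from day 0, vehicle 60% PEG400/40% 0.01 N HCl, 8 rats per group. Hind paw volume measured by plethysmometry at baseline and over three weeks; increase above baseline calculated; Student's t test against the vehicle group.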

Rattus norvegicus [23] = species on record: Rattus norvegicus; assay: Gastrointestinal toxicity in Lewis rat adjuvant arthritis model; type: organism-based; settings: in vivo
Summary of the method: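 Lewis rats in the adjuvant arthritis setting were given escalating oral daily doses for up to 14 days. Animals were monitored for diarrhea and weight loss, with gross examination and histopathology (crypt cell necrosis) used to define the maximum tolerated dose for GI toxicity.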

[24] = Therapeutic index for gastrointestinal toxicity in Lewis rat adjuvant arthritis model; settings: read-out: TI
Summary of the method: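 GI therapeutic index in the rat adjuvant arthritis model, calculated as the ratio of exposure (AUC) at the maximum tolerated dose for GI toxicity to the AUC at the lowest efficacious dose.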

CN(C)CCOc1ccc(C(C)(C)NC(=O)c2cc3[nH]c4ccccc4c(=O)c3cc2F)cc1 showed an IC50 [1] of 20 nM, an IC50 (PBMC) of 210 nM and an IC50 (CCRF-CEM) of 560 nM.

In the case of Cc1cc(C(C)(C)NC(=O)c2cc3[nH]c4ccccc4c(=O)c3cc2F)cnc1N1CCOCC1, the IC50 [1] is reported as 11 nM, the IC50 (PBMC) is reported as 270 nM and the IC50 (CCRF-CEM) is reported as 870 nM.

Work on C[C@H](NC(=O)c1ccc2c(=O)c3ccccc3[nH]c2c1)c1ccccc1 yielded an IC50 [1] of 431 nM.

For CC(C)(NC(=O)c1cc2[nH]c3ccccc3c(=O)c2cc1F)c1ccc(S(C)(=O)=O)cc1, the IC50 [1] was 12 nM, the IC50 (PBMC) was 170 nM and the IC50 (CCRF-CEM) was 480 nM.

With CCN1CCN(c2ccc(C(C)(C)NC(=O)c3cc4[nH]c5ccccc5c(=O)c4cc3F)cn2)CC1 the clearance [2] was 3.4 mL/min/kg, the MRT [3] was 4.4 h and the IC50 [1] was 17 nM. For the same compound, the half-life [4] was 4 h, the Activity (Serum) was 92% and the IC50 (PBMC) was 220 nM. The Tmax (Rattus norvegicus [5]) was 4 h, the IC50 (Cytochrome P450 2D6) was > 20000 nM and the IC50 (Cytochrome P450 2C9) was > 20000 nM. The logP [6] was 2.5, the Cmax [7] was 0.41 µM and the bioavailability [8] was 88%. For the same compound, the Vd [9] was 7.4 L/kg, the clearance [10] was 29 mL/min/kg and the AUC [11] was 5.2 µM·h. For the same compound, the Activity (Rattus norvegicus [12]) was “Active”, the Cmax [13] was 26 µM and the half-life [14] was 3.6 h. For the same compound, the Papp [15] was 32 ×10⁻⁶ cm/s, the IC50 (Cytochrome P450 1A2) was > 20000 nM and the IC50 (Cytochrome P450 2C19) was 19000 nM. The bioavailability [16] was 43%, the Activity (Rattus norvegicus [17]) was “Active” and the AUC [18] was 102 µM·h. For the same compound, the IC50 (CCRF-CEM) was 770 nM, the Activity (Rattus norvegicus [19]) was “Active” and the IC50 (Cytochrome P450 3A4) was 13000 nM. It also gave a Vd [20] of 1.1 L/kg and an MRT [21] of 5.5 h.

Compound CC(C)(C)NC(=O)c1ccc2c(=O)c3ccccc3[nH]c2c1 has an IC50 [1] of 59 nM and an IC50 (CCRF-CEM) of 3300 nM.

With CN(C)S(=O)(=O)c1cccc(C(C)(C)NC(=O)c2cc3[nH]c4ccccc4c(=O)c3cc2F)c1 the IC50 [1] was 7.9 nM, the IC50 (PBMC) was 130 nM and the IC50 (CCRF-CEM) was 380 nM.

Work on CC(C)(NC(=O)c1ccc2c(=O)c3ccccc3[nH]c2c1)c1cccnc1 yielded an IC50 [1] of 42 nM, an IC50 (PBMC) of 590 nM and an IC50 (CCRF-CEM) of 2200 nM.

With Cc1ccc(C(C)(C)NC(=O)c2cc3[nH]c4ccccc4c(=O)c3cc2F)cn1 the IC50 [1] was 23 nM, the IC50 (PBMC) was 270 nM and the IC50 (CCRF-CEM) was 750 nM.

With COc1c(C)c2c(c(O)c1C/C=C(\C)CCC(=O)OCCN1CCOCC1)C(=O)OC2 [MYCOPHENOLATE MOFETIL] the Activity (Rattus norvegicus [22]) was “Active”, the Activity (Rattus norvegicus [23]) was “Active” and the selectivity ratio [24] was 6.9.

C[C@@H](NC(=O)c1ccc2c(=O)c3ccccc3[nH]c2c1)c1ccccc1 showed an IC50 [1] of 95 nM.

In the case of CC(C)(NC(=O)c1cc2[nH]c3ccccc3c(=O)c2cc1F)c1ccc(N2CCOCC2)nc1, the IC50 [1] is reported as 20 nM, the IC50 (PBMC) is reported as 210 nM and the IC50 (CCRF-CEM) is reported as 660 nM.

With CC(C)(NC(=O)c1cc2[nH]c3ccccc3c(=O)c2cc1F)c1cccc(S(C)(=O)=O)c1 the IC50 [1] was 12 nM, the IC50 (PBMC) was 280 nM and the IC50 (CCRF-CEM) was 580 nM.
